Test results published in ChEMBL document CHEMBL1146177, “Total synthesis and biological evaluation of viscolin, a 1,3-diphenylpropane as a novel potent anti-inflammatory agent” (Bioorg Med Chem Lett, 2006).
pIC50: −log10 of the molar value.

How the values were obtained:
[1] = Inhibition of PMA plus ionomycin-induced IFN-gamma production in human CD8+ leukocytes measured as mean channel fluorescence at 5 uM; assay type: functional
In short: (§1)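 Human leukocytes were stimulated with PMA plus ionomycin. IL-2 (CD4+ Th cells) and IFN-γ (CD8+ cells) were measured by intracellular cytokine staining and read as mean channel fluorescence. Significance was tested against activator alone (P<0.05).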

[2] = system: BV-2; assay: Inhibition of NOS-dependent nitric oxide production in mouse BV2 cells; assay type: functional, cell-based
In short: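 Murine BV2 microglial cells. NOX activity was read as ROS production and NOS activity as NO production. DPI (NOX inhibitor) and L-NAME (NOS inhibitor) served as positive controls. IC50 is the mean ± SEM of 5–6 experiments on different days with cells from different passages.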

[3] = system: BV-2; assay: Inhibition of LPS-induced TNFalpha production in mouse BV2 cells measured as mean channel fluorescence at 25 uM
[4] = Cytotoxicity against microglial cells at 25 uM; settings: mouse, microglia
[5] = Inhibition of fMLP-induced ROS production in human leukocytes at 25 uM; assay type: functional; settings: Leukocyte
[6] = system: BV-2; assay: Inhibition of LPS-induced TNFalpha production in mouse BV2 cells measured as mean channel fluorescence at 5 uM
[7] = system: CD4+ve Th; assay: Inhibition of PMA plus ionomycin-induced IL2 production in human CD4+ Th cells measured as mean channel fluorescence at 25 uM; assay type: functional; in short: as §1
[8] = Inhibition of PMA-induced ROS production in human leukocytes at 25 uM; assay type: functional; settings: Leukocyte
[9] = Inhibition of PMA plus ionomycin-induced IFN-gamma production in human CD8+ leukocytes measured as mean channel fluorescence at 25 uM; assay type: functional; in short: as §1
[10] = system: CD4+ve Th; assay: Inhibition of PMA plus ionomycin-induced IL2 production in human CD4+ Th cells measured as mean channel fluorescence at 5 uM; assay type: functional; in short: as §1
[11] = Cytotoxicity against microglial cells at 10 uM; settings: mouse, microglia
[12] = Cytotoxicity against microglial cells at 5 uM; settings: mouse, microglia
[13] = system: BV-2; assay: Inhibition of NADPH oxidase-dependent reactive oxygen species production in mouse BV2 cells
[14] = Inhibition of PMA-induced ROS production in human PMN; assay type: functional
In short: (§2)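 Peripheral human neutrophils (PMN) or mononuclear cells (MNC) were stimulated with PMA (a PKC activator) or fMLP to induce ROS. IC50 is the mean ± SEM of 3–5 experiments on different days with cells from different donors.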

[15] = Inhibition of PMA-induced ROS production in human mononuclear leukocytes; assay type: functional, cell-based; in short: as §2
[16] = Inhibition of fMLP-induced ROS production in human mononuclear leukocytes; assay type: functional, cell-based; in short: as §2
[17] = Inhibition of fMLP-induced ROS production in human PMN; assay type: functional; in short: as §2
[18] = DPPH radical scavenging activity; assay type: functional
[19] = Inhibition of fMLP-induced calcium mobilisation in human peripheral leukocytes at 5 uM; assay type: functional
In short: (§3)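 Human leukocytes were preloaded with Fura-2, and intracellular Ca2+ rise was followed after fMLP stimulation. Inhibition is expressed as % of the calcium increment in drug-free samples (taken as 100%). Values are the mean ± SEM of 3 experiments on different days with different donors.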

[20] = molecular target: T1, Protein kinase C (PKC) (Homo sapiens) (UniProt O94806+P41743+P17252+P05129+Q05655+P05771+Q05513+Q02156+P24723+Q15139+Q04759); assay: Inhibition of PKC at 25 uM by ELISA; assay type: protein assay
In short: (§4)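 Protein kinase activity in human leukocytes is expressed as % inhibition relative to drug-free samples (taken as 100%). Values are the mean ± SEM of 3 experiments on different days with cells from different donors.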

[21] = molecular target: T1, Protein kinase C (PKC) (Homo sapiens); assay: Inhibition of PKC in human peripheral leucocytes at 5 uM by ELISA; assay type: cell-based; in short: as §4
[22] = Inhibition of fMLP-induced calcium mobilisation in human peripheral leukocytes at 25 uM; assay type: functional; in short: as §3

Structure (SMILES) | Activity [1] | pIC50 [2] | Activity [3] | Activity [4] [%] | Activity [6] | Activity [7] | Activity [9] | Activity [10] | Activity [11] [%] | Activity [12] [%] | other results
COc1cc(CCCc2c(OC)cc(OCc3ccccc3)c(OC)c2OC)ccc1OCc1ccccc1 | 59 | 4.70 | 154 | 9.6 | 164 | 102 | 65 | 100 | 8.9 | 14.6 | inhibition at 25 µM [5]: 37%; inhibition at 25 µM [8]: 20%
COc1cc(C/C=C/c2c(OC)cc(OCc3ccccc3)c(OC)c2OC)ccc1OCc1ccccc1 | 60 | 4.72 | 155 | 10 | 164 | 103 | 65 | 101 | 8.1 | 8.6 | inhibition at 25 µM [5]: 37%; inhibition at 25 µM [8]: 20%
c1ccc2c(c1)[I+]c1ccccc1-2 [DIPHENYLENEIODONIUM] |  |  |  |  |  |  |  |  |  |  | pIC50 [13]: 4.99
COC(=O)[C@@H](N)CCCNC(=N)N[N+](=O)[O-] [L-NAME] |  | 4.44 |  |  |  |  |  |  |  |  | 
O=c1c(O)c(-c2ccc(O)c(O)c2)oc2cc(O)cc(O)c12 [QUERCETIN] |  |  |  |  |  |  |  |  |  |  | pIC50 [14]: 5.26; pIC50 [15]: 5.51; pIC50 [16]: 5.40; pIC50 [17]: 5.60
Cc1c(C)c2c(c(C)c1O)CCC(C)(C(=O)O)O2 (stereo unspecified) [TROLOX] |  |  |  |  |  |  |  |  |  |  | pIC50 [18]: 4.39
COc1cc(CCCc2c(OC)cc(O)c(OC)c2OC)ccc1O [VISCOLIN] | 72 | 4.62 | 121 | 14.6 | 155 | 112 | 67 | 99 | 8.9 | 9.6 | pIC50 [14]: 4.92; pIC50 [13]: 4.53; pIC50 [15]: 5.08; inhibition at 5 µM [19]: 36.7%; inhibition [20]: 48.8%; pIC50 [16]: 5.60; pIC50 [18]: 4.31; inhibition [21]: 34.4%; pIC50 [17]: 5.85; inhibition at 25 µM [22]: 53.5%
